Experiments:
[1] = test system: Rattus norvegicus; assay: The incremental glycemia values after glucose administration (0.5 g/kg iv), to rats treated with streptozotocin (35 mg/kg iv); assay type: functional
In short: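 STZ (35 mg/kg iv) male Wistar rats were selected after 2 weeks with basal glycemia 7–10 mM and […]. They received 100 µmol/kg ip once before an iv glucose load. Tail blood was taken at 0, 5, 10, 15, 20 and 30 min. The glucose increment over baseline was integrated over 30 min and normalized as (treated−untreated STZ)/(untreated STZ−nondiabetic control)×100.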

[2] = test system: Rattus norvegicus; assay: The glycemia values 30 minutes after glucose administration to streptozotocin rats; assay type: functional
In short: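 Male Wistar rats (3-month, ~250 g) made diabetic with streptozotocin 35 mg/kg iv in citrate buffer; used 2 weeks later if basal glycemia was 7–10 mM. Single ip dose of 100 µmol/kg (hydrochloride salt), then iv glucose 0.5 g/kg under pentobarbital. Plasma glucose was read by analyzer at 30 min and expressed as % variation versus untreated STZ rats.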

[3] = test system: Rattus norvegicus; assay: The rate of glucose disappearance between 5 and 30 minutes after glucose administration; assay type: functional, organism-based
In short: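 In the intravenous glucose tolerance test (0.5 g/kg, saphenous vein, pentobarbital anesthesia), STZ-diabetic male Wistar rats had received a single 100 µmol/kg ip dose beforehand. Plasma glucose was sampled from the tail at 5–30 min. The glucose disappearance rate K was computed over 5–30 min and expressed as % variation versus untreated STZ rats.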

[4] = test system: Rattus norvegicus; assay: The incremental plasma insulin values over 30 minutes after glucose administration.; assay type: functional
In short: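 Moderately diabetic STZ Wistar rats were given 100 µmol/kg ip once, then 0.5 g/kg iv glucose under pentobarbital. Tail-vein plasma from 0–30 min was stored at −20 °C, and insulin was measured by radioimmunoassay (lower limit 19.5 pmol/L). The incremental insulin over baseline was integrated over 30 min and expressed as % variation versus untreated STZ rats.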

c1ccc(C(CC2=NCCN2)c2ccccn2)cc1 (stereo not drawn) [MIDAGLIZOLE]
Delta G [1]: 32%
G30 [2]: 121%

CN1CCN(Cc2ccc(F)cc2F)C(C2=NCCN2)C1 (stereo not drawn)
Delta G [1]: 102%
G30 [2]: 106%
K [3]: 97%

COc1cccc(CN2CCN(C)CC2C2=NCCN2)c1OC (stereo not drawn)
Delta I [4]: 60%
Delta G [1]: 0%
G30 [2]: 58%
K [3]: 55%

CN1CCN(Cc2c(Cl)cccc2Cl)C(C2=NCCN2)C1 (stereo not drawn)
Delta G [1]: 103%
G30 [2]: 59%
K [3]: 107%

CCN1CCN(Cc2ccccc2Cl)CC1C1=NCCN1 (stereo not drawn)
Delta G [1]: 70%
G30 [2]: 50%
K [3]: 106%

CC(C)CN1CCN(Cc2ccc(Cl)cc2Cl)C(C2=NCCN2)C1 (stereo not drawn)
Delta I [4]: 623%
Delta G [1]: 110%
G30 [2]: 95%
K [3]: 119%

CN1CCN(Cc2ccccc2Cl)C(C2=NCCN2)C1 (stereo not drawn)
Delta I [4]: 109%
Delta G [1]: 81%
G30 [2]: 103%
K [3]: 98%

Clc1ccc(CN2CCN(Cc3ccc(Cl)cc3Cl)C(C3=NCCN3)C2)c(Cl)c1 (stereo not drawn)
Delta G [1]: 0%
G30 [2]: 18%
K [3]: 22%

COc1ccccc1CN1CCN(C)CC1C1=NCCN1 (stereo not drawn)
Delta G [1]: 47%
G30 [2]: 56%
K [3]: 39%

CC(C)N1CCN(Cc2ccccc2Cl)CC1C1=NCCN1 (stereo not drawn)
Delta G [1]: 112%
G30 [2]: 96%
K [3]: 95%

CN1CCN(Cc2ccccc2C(F)(F)F)C(C2=NCCN2)C1 (stereo not drawn)
Delta G [1]: 94%
G30 [2]: 64%
K [3]: 63%

CN1CCN(Cc2ccc(Cl)cc2Cl)C(C2=NCCN2)C1 (stereo not drawn)
Delta I [4]: 221%
Delta G [1]: 105%
G30 [2]: 112%

CN1CCN(Cc2ccccc2F)C(C2=NCCN2)C1 (stereo not drawn)
Delta G [1]: 72%
G30 [2]: 52%
K [3]: 108%

CN1CCN(Cc2cccc(Cl)c2Cl)C(C2=NCCN2)C1 (stereo not drawn)
Delta G [1]: 0%
G30 [2]: 36%
K [3]: 53%

Clc1ccccc1CN1CCN(Cc2ccccc2Cl)C(C2=NCCN2)C1 (stereo not drawn)
Delta G [1]: 0%
G30 [2]: 0%
K [3]: 36%

CN1CCN(Cc2ccccc2)C(C2=NCCN2)C1 (stereo not drawn)
Delta I [4]: 16%
Delta G [1]: 0%
G30 [2]: 23%
K [3]: 67%

CCN1CCN(Cc2ccccc2Cl)C(C2=NCCN2)C1 (stereo not drawn)
Delta G [1]: 108%
G30 [2]: 38%
K [3]: 34%

CN1CCN(Cc2ccc(Cl)cc2Cl)CC1C1=NCCN1 (stereo not drawn)
Delta G [1]: 34%
G30 [2]: 102%
K [3]: 152%

Cc1ccccc1CN1CCN(C)CC1C1=NCCN1 (stereo not drawn)
Delta G [1]: 24%
G30 [2]: 48%
K [3]: 81%

c1ccc2c(c1)OCC(C1=NCCN1)O2 (stereo not drawn) [IDAZOXAN]
Delta G [1]: 8%
G30 [2]: 48%
K [3]: 79%

COc1cccc(CN2CCN(C)CC2C2=NCCN2)c1 (stereo not drawn)
Delta I [4]: 88%
Delta G [1]: 23%
G30 [2]: 68%
K [3]: 57%

CN1CCN(Cc2cc(Cl)cc(Cl)c2)C(C2=NCCN2)C1 (stereo not drawn)
Delta G [1]: 0%
G30 [2]: 70%
K [3]: 117%

CN1CCN(Cc2cccc(Cl)c2)C(C2=NCCN2)C1 (stereo not drawn)
Delta G [1]: 0%
G30 [2]: 23%
K [3]: 39%

CN1CCN(Cc2ccccc2Cl)CC1C1=NCCN1 (stereo not drawn)
Delta G [1]: 93%
G30 [2]: 97%
K [3]: 148%

CCCN1CCN(Cc2ccc(Cl)cc2Cl)C(C2=NCCN2)C1 (stereo not drawn)
Delta G [1]: 24%
G30 [2]: 80%
K [3]: 104%

c1ccc(CN2CCN(Cc3ccccc3)C(C3=NCCN3)C2)cc1 (stereo not drawn)
Delta G [1]: 0%
G30 [2]: 33%
K [3]: 43%

CN1CCN(Cc2ccc(Cl)cc2)C(C2=NCCN2)C1 (stereo not drawn)
Delta G [1]: 0%
G30 [2]: 68%
K [3]: 110%

CN1CCN(Cc2ccc(Cl)c(Cl)c2)C(C2=NCCN2)C1 (stereo not drawn)
Delta G [1]: 36%
G30 [2]: 47%
K [3]: 42%

CCCN1CCN(Cc2ccccc2Cl)C(C2=NCCN2)C1 (stereo not drawn)
Delta I [4]: 25%
Delta G [1]: 0%
G30 [2]: 17%
K [3]: 37%

Clc1ccccc1CN1CCNCC1C1=NCCN1 (stereo not drawn)
Delta G [1]: 0%
G30 [2]: 0%
K [3]: 11%

CC(C)N1CCN(Cc2ccccc2Cl)C(C2=NCCN2)C1 (stereo not drawn)
Delta G [1]: 84%
G30 [2]: 83%
K [3]: 44%
